Sampled rows, rich in hits. Any-hit rate of the full collection: about 1.9%.
M5 antag = antagonists of human muscarinic M5 receptor (CHRM5); inhibition, % at 3 µM; P08912; CHO-hM5 cells, Fluo-8 calcium fluorescence, ACh EC80; 360,000 tested, 0.59% active;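 active = inhibition above a per-plate cutoff, the mean of that plate's test compounds plus 3 SD, cut at about 27% in these data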;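 also: 0% = acetylcholine EC80 with DMSO and 100% = DMSO without agonist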
Target sequence (P08912 whole entry, looked up): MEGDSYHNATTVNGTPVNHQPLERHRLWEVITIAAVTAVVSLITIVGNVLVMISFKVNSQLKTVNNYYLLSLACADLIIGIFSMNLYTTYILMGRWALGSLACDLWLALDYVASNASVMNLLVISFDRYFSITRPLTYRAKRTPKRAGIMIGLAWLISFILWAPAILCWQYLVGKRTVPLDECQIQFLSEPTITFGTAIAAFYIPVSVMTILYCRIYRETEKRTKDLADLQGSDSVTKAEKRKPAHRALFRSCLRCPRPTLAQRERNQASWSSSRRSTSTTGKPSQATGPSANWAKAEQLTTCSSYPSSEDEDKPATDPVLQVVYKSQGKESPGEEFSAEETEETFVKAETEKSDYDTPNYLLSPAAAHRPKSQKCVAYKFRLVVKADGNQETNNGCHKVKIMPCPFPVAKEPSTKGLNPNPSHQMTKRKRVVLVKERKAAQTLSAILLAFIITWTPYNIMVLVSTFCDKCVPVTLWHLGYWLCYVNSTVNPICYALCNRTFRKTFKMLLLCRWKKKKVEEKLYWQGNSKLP
M4 PAM = potentiates acetylcholine response at human M4 receptor; AID 624126; CHO-K1 hM4/Gqi5, Fluo-8 calcium fluorescence, ACh EC20; 0% = ACh EC20, 100% = maximal ACh; 360,000 tested, 0.4% active; activation, % at 3 µM; P08173;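 active = activation above its plate's cutoff, the mean activation of sample wells plus 3 SD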
M4 antag = antagonists of human muscarinic M4 receptor (CHRM4); P08173; CHO-hM4 cells, ACh EC80, Fluo-8 calcium fluorescence; inhibition, % at 3 µM; 360,000 tested, 0.73% active; AID 624125;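 active = inhibition above its plate's cutoff, the mean inhibition of sample wells plus 3 SD, cut at about 27% in these data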;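 also: 0% = acetylcholine EC80 with DMSO and 100% = DMSO without agonist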
M5 ag = CHRM5 agonism in calcium assay; P08912; CHO-K1 hM5 cells, Fluo-8 calcium fluorescence; 0% DMSO wells, 100% maximal acetylcholine response; activation, % at 3 µM; 360,000 tested, 0.19% active; AID 624037;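 active = activation above the run's mean over test compounds plus 3 SD, cut at about 23% in these data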;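 also: signal is peak over basal fluorescence ratio across the kinetic read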
CHRM5 PAM = potentiates acetylcholine response at human M5 receptor; activation, % at 3 µM; P08912; CHO-K1 hM5, Fluo-8 calcium, ACh EC20 PAM; 0% = ACh EC20, 100% = ACh EC100; 360,000 tested, 0.3% active; AID 624038;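 active = activation above the run cutoff, the mean activation of all test compounds plus 3 SD, cut at about 18% in these data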
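System – CHO-K1 hM5 cells · Compound – 3 µM, single dose · Incubation – compound preincubation 140 s before EC20 acetylcholine addition · Technique – Fluo-8 calcium fluorescence · Measure – Max/basal fluorescence ratio as % of EC20–EC100 ACh window · Benchmarks – low control EC20 acetylcholine (0%), high control EC100 acetylcholine (100%) · Replication – singlicate, one well per test compound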
CHRM4 agonist = agonists of human muscarinic M4 receptor (CHRM4). CHO-K1 hM4/Gqi5, Fluo-8 calcium fluorescence; vehicle 0%, full acetylcholine response 100%. activation, % at 3 µM. P08173. 360,000 tested, 0.14% active;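 active = activation above the run mean over all test wells plus 3 SD, cut at about 32% in these data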;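 also: peak over basal fluorescence ratio per well then scaled between controls; 0% = DMSO wells and 100% = acetylcholine at EC100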
Numbers without * were called inactive.

SMILES | M5 antag | M4 PAM | M4 antag | M5 ag | CHRM5 PAM | CHRM4 agonist
O=C1NC2(CCCCCC2)N=C1c1ccc(Br)cc1 | -8.9 | 16.6 | 35.1* | 4.4 | 3.3 | -0.3
O=C(/C=C/c1cccc(F)c1)Nc1ccc(S(=O)(=O)N2CCOCC2)cc1 | 12.0 | 11.2 | -15.1 | -3.9 | 18.8* | 2.9
O=C1CSC(c2ccccc2F)N1c1ccccc1F (stereo unspecified) | 5.3 | 4.7 | 8.4 | -5.0 | -1.6 | -0.5
COc1cc(NC(=O)c2cc(Cl)ccc2Cl)ccc1-c1cc2ccccc2oc1=O | -9.1 | 13.7 | 0.8 | -1.3 | 3.5 | 1.4
CCN(CCO)C(=O)C(c1ccccc1)c1ccccc1 | -5.6 | 11.2 | 3.7 | -3.3 | 5.1 | -0.4
CC(C)(C)c1ccc(NC(=O)Nc2ccc(F)cc2)cc1 | 78.7* | -20.4 | 51.5* | 1.8 | -16.2 | 31.3
CC1Cc2ccccc2N1S(=O)(=O)c1cccc(C(=O)NCc2ccco2)c1 (stereo unspecified) | 21.1 | -0.2 | -7.1 | -7.5 | -6.9 | 2.8
O=C(Nc1ccccc1)c1cc(C2CCCCN2C(=O)CCc2ccccc2)on1 (stereo unspecified) | -7.8 | -3.5 | -5.8 | -1.3 | -0.2 | 3.8
CCN(CC)CCC/C(=N\O)C(O)(c1ccccc1)c1ccccc1 | 45.1* | -25.1 | 79.5* | -10.2 | -14.0 | 0.2
O=C(Cc1ccccc1)NS(=O)(=O)c1ccccc1 | -4.2 | -2.9 | 8.6 | 3.2 | 2.5 | -0.2
N#Cc1c(-c2ccccc2)c(-c2ccccc2)n(Cc2ccco2)c1NC(=O)c1cccs1 | -0.2 | -0.9 | -2.0 | -0.2 | 29.1* | -0.9
CC(C)OCCCNc1ncnc2c1[nH]c1ccccc12 | 29.6* | -11.6 | 13.3 | 5.1 | -28.1 | 24.1
CC(C)c1ccc(O)c(=O)cc1 | 5.2 | -2.6 | 0.0 | 0.6 | -0.4 | 1.1
CCOC(=O)c1ccc(N2C(=O)C(O)=C(C(C)=O)C2c2ccc([N+](=O)[O-])cc2)cc1 (stereo unspecified) | -4.8 | -0.4 | -2.0 | 4.4 | 19.4* | 0.8
O=C(Cc1cc(=O)[nH][nH]1)N/N=C/c1c(Cl)cccc1Cl | -1.2 | -4.2 | 2.9 | 0.3 | 0.2 | 0.9
CCCCCCC(=O)NNC(=O)CC(=O)Nc1ccccc1C(=O)O | 5.7 | 46.3* | 0.0 | 2.8 | 0.8 | 0.2
CCOCCC(=O)Nc1ccc2c(c1)c(=O)n(C)n2Cc1cccc(C(F)(F)F)c1 | 2.6 | 9.1 | -18.2 | 0.9 | -2.1 | 2.3
Cc1nn(CC(=O)N2CCc3ccccc32)c(C)c1S(=O)(=O)NC(C)(C)C | 6.3 | 16.3* | -8.6 | 3.0 | -0.1 | 2.2
COC(=O)NNC(=O)C12CC3CC(CC(C3)C1)C2 | -6.9 | 10.6 | -2.8 | -0.6 | 2.4 | 1.6
O=C(Nc1ccon1)c1ccc(OC2CCCC2)cc1 | 9.6 | -10.7 | 38.2* | -0.2 | -9.0 | 1.2
CCN(CC)CC#CCC(C)(c1ccccc1)c1ccccc1 | 16.8 | -36.6 | 63.3* | -11.8 | -21.4 | 3.1
Cc1nc2nc(SCC(=O)NCCCN3CCCC3)nn2c(C)c1Cc1ccccc1Cl | 26.3 | -20.1 | 27.4* | -8.7 | -14.9 | 0.6
COc1ccc(Nc2nc(-c3cccs3)nc3ccccc23)cc1S(=O)(=O)N1CCOCC1 | 10.5 | -30.1 | 28.7* | -4.5 | -24.1 | 17.1
O=S(=O)(c1ccc(NC(=S)Nc2ccccc2)cc1)N1CCOCC1 | -1.2 | 29.1* | -11.9 | -3.1 | 24.4* | 1.3
CN(C1CCCCC1)S(=O)(=O)c1cccc2nsnc12 | 7.4 | 4.9 | -7.3 | -5.7 | 1.1 | 2.7
SMILES | M5 antag | M4 PAM | M4 antag | M5 ag | CHRM5 PAM | CHRM4 agonist
O=C(NCc1ccccc1)C1=C[C@@H](c2coc3ccccc3c2=O)C[C@@H](OCCCCO)O1 | 27.8* | -10.9 | 3.1 | -4.1 | -9.3 | 5.7
CN(C)S(=O)(=O)c1ccc(Cl)c(C(=O)Nc2ccccc2[N+](=O)[O-])c1 | -3.0 | -0.1 | -14.2 | -1.7 | 4.3 | 3.6
CC(CCC(C)C(C)(C)C)[C@@H]1CC[C@H]2C3C[C@H](OS(O)(=S)=S)[C@H]4C[C@H](OS(O)(=S)=S)[C@@H](OS(O)(=S)=S)C[C@]4(C)[C@H]3CC[C@]12C (stereo partly specified) (tested in a mixture with another compound) | 12.5 | -6.3 | 51.1* | 20.7 | -26.8 | 80.7*
CN(C)CC/C=C1\c2ccccc2COc2ccccc21 | 97.8* | -18.2 | 66.7* | -1.3 | -18.5 | 2.0
NC(c1csc(NC(=O)Nc2ccccc2)n1)C1CCCCC1 (stereo unspecified) | 4.5 | 2.3 | -1.2 | 3.5 | -4.2 | 10.2
Cc1ccn2c(=O)c(NC(=O)c3ccc(Br)o3)c(C)nc2c1 | 1.6 | 22.6* | 6.8 | 0.4 | -7.0 | 0.9
CC(C)N(C)c1ncnc2c1ncn2[C@H]1CN(C2CCCC2)C[C@@H](CO)O1 | 15.5 | -1.2 | 6.9 | -2.6 | -16.2 | 0.5
CCCC(=O)NC1=C(Cl)C(=O)c2ccccc2C1=O | 31.5* | -8.4 | 61.4* | 19.6 | 0.9 | 12.0
Cc1c(C(=O)Nc2ccncc2)sc2nc(-c3ccccc3)cn12 | 4.6 | -5.9 | -5.6 | 10.1 | -13.2 | 26.5
CSCC[C@H](NC(=O)c1ccc2ccccc2c1)C(=O)N1CCC2(CC1)NCCc1[nH]cnc12 | 27.2* | -13.3 | 17.8 | -6.4 | -6.4 | -0.5
CC(C)(C)C(=O)Nc1ccc(Sc2ccc([N+](=O)[O-])cc2)cc1 | 42.7* | -15.4 | 21.0 | 1.7 | -18.1 | 13.1
COc1ccc(C(CNC(=O)c2cccc(S(=O)(=O)N3CCc4ccccc43)c2)N(C)C)cc1 (stereo unspecified) | 5.2 | -9.6 | 15.6 | -9.8 | -10.1 | 4.2
Cc1cc(C)n2nc(-c3ccc(Br)cc3)cc2n1 | -0.9 | 17.9* | 1.1 | -2.0 | 0.4 | 1.9
CN(C)c1c(F)cc(C(=O)NCc2ccccc2)cc1F | 6.5 | 6.4 | -6.3 | -1.7 | -1.4 | 0.8
CC(=O)c1sc(NC(=O)C2(F)C(F)(F)C(F)(F)C(F)(F)C(F)(F)C2(F)F)nc1C | 28.8* | -13.8 | 12.2 | 7.8 | -11.1 | 14.4
Cc1ccc(S(=O)(=O)N(C)C[C@H]2OCc3cnnn3CCCC(=O)N([C@@H](C)CO)C[C@H]2C)cc1 | -10.7 | -1.9 | -10.6 | 0.0 | 3.6 | -0.1
Cc1cn(C(C)C)c(=O)n(-c2ccccc2)c1=O | 1.0 | 1.9 | 5.5 | 2.2 | 3.1 | 0.0
CCCC(=O)N1CCCC(c2cc(C(=O)NCc3ccc(F)cc3)no2)C1 (stereo unspecified) | -5.3 | 12.2 | -15.2 | 2.2 | 4.2 | 0.3
